Assay results as given in ChEMBL document CHEMBL2086252, “Syntheses and evaluation of anticonvulsant activity of novel branched alkyl carbamates” (J Med Chem, 2012).
Calls of active or inactive are those of the source. No cut-off for these calls is given here.

Experiments:
Rattus norvegicus [1] = assay: Protective index, ratio of TD50 for ip dosed Sprague-Dawley albino rat by rotarod test to ED50 for ip dosed Sprague-Dawley albino rat by subcutaneous metrazol seizures test; type: functional
Procedure, shortened: (§1)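 Protective index calculated as TD50/ED50, with TD50 and ED50 taken from the same species and dosing route.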

[2] = Neurotoxicity in ip dosed Sprague-Dawley albino rat assessed as minimal motor impairment by rotarod test; type: toxicity, organism-based; conditions: in vivo
Procedure, shortened: (§2)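 Quantitative testing: rats dosed orally or ip in MES and scMet tests, and mice dosed ip, including the 6 Hz (32 mA) psychomotor seizure test. ED50 and TD50 were reported in mg/kg with ranges in parentheses. Protective index was calculated as TD50/ED50.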

[3] = Neurotoxicity in po dosed Sprague-Dawley albino rat assessed as minimal motor impairment by rotarod test; type: toxicity, organism-based; conditions: in vivo
Procedure, shortened: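 Rats dosed orally; 4 rats per time point after dosing. Neurotoxicity was scored as motor impairment or sedation and reported as number of animals affected over number tested.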

Mus musculus [4] = assay: Anticonvulsant activity in albino CF1 mouse assessed as protection against subcutaneous metrazol-induced seizures at 30 mg/kg, ip after 0.5 hrs; type: functional, organism-based; design: dose 30 mg/kg
Procedure, shortened: (§3)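 Mice dosed ip at 30, 100 or 300 mg/kg, then tested 0.5 h and 4 h after administration in the MES or scMet test. Protection was recorded as animals protected over animals tested. Neurotoxicity was recorded as motor impairment or sedation, as animals affected over animals tested.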

Mus musculus [5] = assay: Anticonvulsant activity in albino CF1 mouse assessed as protection against subcutaneous metrazol-induced seizures at 100 mg/kg, ip after 0.5 hrs; type: functional, organism-based; design: dose 100 mg/kg; procedure, shortened: as §3
Mus musculus [6] = assay: Anticonvulsant activity in albino CF1 mouse assessed as protection against subcutaneous metrazol-induced seizures at 30 mg/kg, ip after 4 hrs; type: functional, organism-based; design: dose 30 mg/kg; procedure, shortened: as §3
Mus musculus [7] = assay: Anticonvulsant activity in albino CF1 mouse assessed as protection against subcutaneous metrazol-induced seizures at 100 mg/kg, ip after 4 hrs; type: functional, organism-based; design: dose 100 mg/kg; procedure, shortened: as §3
Mus musculus [8] = assay: Neurotoxicity in albino CF1 mouse assessed as minimal motor impairment at 30 mg/kg, ip after 0.5 hrs by rotarod test; type: toxicity, organism-based; design: dose 30 mg/kg, route intraperitoneal; conditions: in vivo; procedure, shortened: as §3
Mus musculus [9] = assay: Neurotoxicity in albino CF1 mouse assessed as minimal motor impairment at 100 mg/kg, ip after 0.5 hrs by rotarod test; type: toxicity, organism-based; design: dose 100 mg/kg, route intraperitoneal; conditions: in vivo; procedure, shortened: as §3
Mus musculus [10] = assay: Neurotoxicity in albino CF1 mouse assessed as minimal motor impairment at 300 mg/kg, ip after 0.5 hrs by rotarod test; type: toxicity, organism-based; design: dose 300 mg/kg, route intraperitoneal; conditions: in vivo; procedure, shortened: as §3
Mus musculus [11] = assay: Neurotoxicity in albino CF1 mouse assessed as minimal motor impairment at 100 mg/kg, ip after 4 hrs by rotarod test; type: toxicity, organism-based; design: dose 100 mg/kg, route intraperitoneal; conditions: in vivo; procedure, shortened: as §3
Mus musculus [12] = assay: Neurotoxicity in albino CF1 mouse assessed as minimal motor impairment at 300 mg/kg, ip after 4 hrs by rotarod test; type: toxicity, organism-based; design: dose 300 mg/kg, route intraperitoneal; conditions: in vivo; procedure, shortened: as §3
Rattus norvegicus [13] = assay: Anticonvulsant activity in Sprague-Dawley albino rat assessed as protection against maximal electroshock-induced seizures at 30 mg/kg, po after 30 mins; type: functional, organism-based; design: dose 30 mg/kg
Procedure, shortened: (§4)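 Rats dosed orally. Anti-MES protection was scored as animals protected over animals tested at each time after dosing. Neurotoxicity was scored as motor impairment or sedation, as animals affected over animals tested.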

Rattus norvegicus [14] = assay: Anticonvulsant activity in Sprague-Dawley albino rat assessed as protection against maximal electroshock-induced seizures at 30 mg/kg, po after 1 hr; type: functional, organism-based; design: dose 30 mg/kg; procedure, shortened: as §4
Rattus norvegicus [15] = assay: Anticonvulsant activity in Sprague-Dawley albino rat assessed as protection against maximal electroshock-induced seizures at 30 mg/kg, po after 2 hrs; type: functional, organism-based; design: dose 30 mg/kg; procedure, shortened: as §4
Rattus norvegicus [16] = assay: Anticonvulsant activity in Sprague-Dawley albino rat assessed as protection against maximal electroshock-induced seizures at 30 mg/kg, po after 4 hrs; type: functional, organism-based; design: dose 30 mg/kg; procedure, shortened: as §4
Rattus norvegicus [17] = assay: Anticonvulsant activity in po dosed Sprague-Dawley albino rat assessed as protection against maximal electroshock-induced seizures; type: functional; procedure, shortened: as §2
Rattus norvegicus [18] = assay: Anticonvulsant activity in ip dosed Sprague-Dawley albino rat assessed as protection against maximal electroshock-induced seizures; type: functional; procedure, shortened: as §2
Rattus norvegicus [19] = assay: Protective index, ratio of TD50 for po dosed Sprague-Dawley albino rat by rotarod test to ED50 for po dosed Sprague-Dawley albino rat by maximal electroshock seizures test; type: functional; procedure, shortened: as §1
Rattus norvegicus [20] = assay: Protective index, ratio of TD50 for ip dosed Sprague-Dawley albino rat by rotarod test to ED50 for ip dosed Sprague-Dawley albino rat by maximal electroshock seizures test; type: functional; procedure, shortened: as §1
Mus musculus [21] = assay: Protective index, ratio of TD50 for ip dosed albino CF1 mouse by rotarod test to ED50 for ip dosed albino CF1 mouse by maximal electroshock seizures test; type: functional; procedure, shortened: as §1
Rattus norvegicus [22] = assay: Anticonvulsant activity in po dosed Sprague-Dawley albino rat assessed as protection against subcutaneous metrazol-induced seizures; type: functional; procedure, shortened: as §2
Rattus norvegicus [23] = assay: Anticonvulsant activity in ip dosed Sprague-Dawley albino rat assessed as protection against subcutaneous metrazol-induced seizures; type: functional; procedure, shortened: as §2
Mus musculus [24] = assay: Anticonvulsant activity in ip dosed albino CF1 mouse assessed as protection against subcutaneous metrazol-induced seizures; type: functional; procedure, shortened: as §2
Rattus norvegicus [25] = assay: Protective index, ratio of TD50 for po dosed Sprague-Dawley albino rat by rotarod test to ED50 for po dosed Sprague-Dawley albino rat by subcutaneous metrazol seizures test; type: functional; procedure, shortened: as §1
Mus musculus [26] = assay: Protective index, ratio of TD50 for ip dosed albino CF1 mouse by rotarod test to ED50 for ip dosed albino CF1 mouse by subcutaneous metrazol seizures test; type: functional; procedure, shortened: as §1
[27] = Neurotoxicity in ip dosed albino CF1 mouse assessed as minimal motor impairment by rotarod test; type: toxicity, organism-based; conditions: in vivo; procedure, shortened: as §2
Mus musculus [28] = assay: Anticonvulsant activity in ip dosed albino CF-1 mouse assessed as protection against 6 Hz psychomotor seizure; type: functional; conditions: albino CF-1, ip; procedure, shortened: as §2
Rattus norvegicus [29] = assay: Neurotoxicity in pilocarpine-induced status epilepticus Sprague-Dawley albino rat model assessed as minimal motor impairment at 30 mg/kg, ip after 0.25 hr by rotarod test; type: toxicity, organism-based; design: dose 30 mg/kg, route intraperitoneal; conditions: in vivo
Procedure, shortened: (§5)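 Rat pilocarpine status epilepticus model: test carbamate given at 0 or 30 min after the first observed Racine stage 3 motor seizure, which marks SE onset. Neurotoxicity was scored within the same model.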

Rattus norvegicus [30] = assay: Neurotoxicity in pilocarpine-induced status epilepticus Sprague-Dawley albino rat model assessed as minimal motor impairment at 100 mg/kg, ip after 0.5 hrs by rotarod test; type: toxicity, organism-based; design: dose 100 mg/kg, route intraperitoneal; conditions: in vivo
Rattus norvegicus [31] = assay: Neurotoxicity in pilocarpine-induced status epilepticus Sprague-Dawley albino rat model assessed as minimal motor impairment at 30 mg/kg, ip after 0.5 hrs by rotarod test; type: toxicity, organism-based; design: dose 30 mg/kg, route intraperitoneal; conditions: in vivo; procedure, shortened: as §5
Rattus norvegicus [32] = assay: Neurotoxicity in pilocarpine-induced status epilepticus Sprague-Dawley albino rat model assessed as minimal motor impairment at 100 mg/kg, ip after 1 hr by rotarod test; type: toxicity, organism-based; design: dose 100 mg/kg, route intraperitoneal; conditions: in vivo
Rattus norvegicus [33] = assay: Neurotoxicity in pilocarpine-induced status epilepticus Sprague-Dawley albino rat model assessed as minimal motor impairment at 100 mg/kg, ip after 2 hrs by rotarod test; type: toxicity, organism-based; design: dose 100 mg/kg, route intraperitoneal; conditions: in vivo
Rattus norvegicus [34] = assay: Neurotoxicity in pilocarpine-induced status epilepticus Sprague-Dawley albino rat model assessed as minimal motor impairment at 30 mg/kg, ip after 2 hrs by rotarod test; type: toxicity, organism-based; design: dose 30 mg/kg, route intraperitoneal; conditions: in vivo; procedure, shortened: as §5
Rattus norvegicus [35] = assay: Neurotoxicity in pilocarpine-induced status epilepticus Sprague-Dawley albino rat model assessed as minimal motor impairment at 100 mg/kg, ip after 4 hrs by rotarod test; type: toxicity, organism-based; design: dose 100 mg/kg, route intraperitoneal; conditions: in vivo
Rattus norvegicus [36] = assay: Neurotoxicity in pilocarpine-induced status epilepticus Sprague-Dawley albino rat model assessed as minimal motor impairment at 30 mg/kg, ip after 4 hrs by rotarod test; type: toxicity, organism-based; design: dose 30 mg/kg, route intraperitoneal; conditions: in vivo; procedure, shortened: as §5
Rattus norvegicus [37] = assay: Ratio of ED50 for po dosed Sprague-Dawley albino rat to ED50 for ip dosed Sprague-Dawley albino rat by maximal electroshock-induced seizure test; type: functional
Rattus norvegicus [38] = assay: Anticonvulsant activity in Sprague-Dawley albino rat assessed as protection against pilocarpine-induced status epilepticus at 130 mg/kg, ip administered 0 and 30 mins after status epilepticus onset

In the case of CCC(COC(N)=O)C(C)C (racemic), the “Ratio TD50/ED50” value (Rattus norvegicus [1]) was 1.3, the TD50 [2] was 58 mg/kg and the TD50 [3] was over 500 mg/kg. The Activity (Mus musculus [4]) was “inactive”, the Activity (Mus musculus [5]) was “inactive” and the Activity (Mus musculus [6]) was “inactive”. The Activity (Mus musculus [7]) was “inactive”, the Activity (Mus musculus [8]) was “Non-toxic” and the Activity (Mus musculus [9]) was “Non-toxic”. For the same compound, the Activity (Mus musculus [10]) was “Toxic”, the Activity (Mus musculus [11]) was “Non-toxic” and the Activity (Mus musculus [12]) was “Non-toxic”. The Activity (Rattus norvegicus [13]) was “inactive”, the Activity (Rattus norvegicus [14]) was “inactive” and the Activity (Rattus norvegicus [15]) was “inactive”. The Activity (Rattus norvegicus [16]) was “inactive”, the ED50 (Rattus norvegicus [17]) was 64 mg/kg and the ED50 (Rattus norvegicus [18]) was 16 mg/kg. The “Ratio TD50/ED50” value (Rattus norvegicus [19]) was 7.8, the “Ratio TD50/ED50” value (Rattus norvegicus [20]) was 3.6 and the “Ratio TD50/ED50” value (Mus musculus [21]) was 1.5. The ED50 (Rattus norvegicus [22]) was 35 mg/kg, the ED50 (Rattus norvegicus [23]) was 19 mg/kg and the ED50 (Mus musculus [24]) was 120 mg/kg. For the same compound, the “Ratio TD50/ED50” value (Rattus norvegicus [25]) was 14, the “Ratio TD50/ED50” value (Mus musculus [26]) was 2.9 and the TD50 [27] was 157 mg/kg. For the same compound, the ED50 (Mus musculus [28]) was 33 mg/kg, the Activity (Rattus norvegicus [29]) was “Non-toxic” and the Activity (Rattus norvegicus [30]) was “Toxic”. The Activity (Rattus norvegicus [31]) was “Non-toxic”, the Activity (Rattus norvegicus [32]) was “Non-toxic” and the Activity (Rattus norvegicus [33]) was “Non-toxic”. The Activity (Rattus norvegicus [34]) was “Non-toxic”, the Activity (Rattus norvegicus [35]) was “Non-toxic” and the Activity (Rattus norvegicus [36]) was “Non-toxic”. The “Ratio ED50” value (Rattus norvegicus [37]) was 4 and the Activity (Rattus norvegicus [38]) was “Active”.
